How the values were obtained:
[1] = biological target: T1, Guanylate cyclase soluble subunit alpha-1 (Rattus norvegicus) (UniProt P19686); assay: Stimulation of rat recombinant sGCalpha1 subunit expressed in CHO cells using alpha-[32P]GTP as substrate assessed as >=3 fold increase in [32P]cGMP formation after 10 mins by radioimmunoassay; type: cell-based
T1 sequence (whole entry): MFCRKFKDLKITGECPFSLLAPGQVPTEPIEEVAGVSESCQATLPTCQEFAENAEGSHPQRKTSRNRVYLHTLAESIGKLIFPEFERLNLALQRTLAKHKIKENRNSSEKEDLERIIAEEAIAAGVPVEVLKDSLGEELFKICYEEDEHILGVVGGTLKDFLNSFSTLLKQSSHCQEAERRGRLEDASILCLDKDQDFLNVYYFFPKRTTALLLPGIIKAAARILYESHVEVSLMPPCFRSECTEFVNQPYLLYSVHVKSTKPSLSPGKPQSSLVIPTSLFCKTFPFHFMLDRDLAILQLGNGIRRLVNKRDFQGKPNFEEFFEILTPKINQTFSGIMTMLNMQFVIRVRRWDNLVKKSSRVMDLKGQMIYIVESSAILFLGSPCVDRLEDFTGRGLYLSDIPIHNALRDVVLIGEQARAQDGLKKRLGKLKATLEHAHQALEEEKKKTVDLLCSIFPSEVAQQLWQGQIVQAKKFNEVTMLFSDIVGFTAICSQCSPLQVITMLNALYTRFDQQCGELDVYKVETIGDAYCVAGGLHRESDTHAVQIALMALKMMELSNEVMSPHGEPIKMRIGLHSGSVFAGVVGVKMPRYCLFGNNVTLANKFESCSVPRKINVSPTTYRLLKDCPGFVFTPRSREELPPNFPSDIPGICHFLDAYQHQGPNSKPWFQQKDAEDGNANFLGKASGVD

[2] = Clearance in rat hepatocytes at 1 uM up to 90 mins by LC-MS/MS analysis; type: ADME, cell-based, Hepatocyte
Method in brief: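 Rat hepatocytes at 1 × 10^6 viable cells/mL (trypan blue-corrected) in Williams' medium E, 1 μM substrate, MeCN ≤1%, 37 °C, pH 7.4. Sampled at 2−90 min, quenched with MeCN, analysed by LC-MS/MS.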

Saphenous artery [3] = assay: Vasorelaxant activity in normal Chinchilla rabbit saphenous artery ring administered at the beginning of the last resting period of 28 mins; type: functional; details: Oryctolagus cuniculus
Saphenous artery [4] = assay: Vasorelaxant activity in nirate-tolerant Chinchilla rabbit saphenous artery ring administered at the beginning of the last resting period of 28 mins in presence of sorbide dinitrate; type: functional; details: Oryctolagus cuniculus
[5] = Efflux ratio of apparent permeability in human Caco2 cells; type: ADME, cell-based; details: Caco-2
Method in brief: (§1)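 Caco-2 cells grown 14−16 d on inserts. Compound dissolved in DMSO and diluted to final 2 μM in HBSS with glucose (19.9 mM) and HEPES (9.8 mM). Added apically (A−B) or basolaterally, incubated 2 h at 37 °C. Both compartments analysed by LC-MS to calculate Papp. Efflux ratio = Papp B−A/Papp A−B. Lucifer yellow monolayer integrity check.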

[6] = Apparent permeability across apical to basolateral side in human Caco2 cells at 2 uM after 2 hrs by LC-MS analysis; type: ADME, cell-based; details: Caco-2; method in brief: as §1
[7] = Oral bioavailability in Wistar rat administered via oral gavage after 24 hrs by LC-MS analysis; type: ADME, organism-based; details: in vivo
Method in brief: (§2)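 Male Wistar rats and female beagle dogs. iv in plasma/DMSO (rat) or H2O/PEG 400/EtOH (dog). Oral gavage in H2O/PEG 400/EtOH for both. Rats jugular-catheterised ≥1 d before dosing. Usually >10 blood samples, at least two after 24 h. Plasma quantified by LC-MS with internal standard. CL, t1/2, Vss and F calculated from plasma curves. Blood clearance via blood/plasma ratio (20 min blood incubation).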

[8] = Clearance in iv dosed Wistar rat blood after 24 hrs by LC-MS analysis; type: ADME, organism-based; details: whole blood; method in brief: as §2
[9] = Clearance in iv dosed Beagle dog blood after 24 hrs by LC-MS analysis; type: ADME, organism-based, Canis lupus familiaris; details: whole blood; method in brief: as §2
[10] = Volume of distribution at steady state in iv dosed Beagle dog after 24 hrs by LC-MS analysis; type: ADME, organism-based, Canis lupus familiaris; details: in vivo, read-out: Vdss; method in brief: as §2
[11] = Terminal half life in iv dosed Beagle dog blood after 24 hrs by LC-MS analysis; type: ADME, organism-based, Canis lupus familiaris; details: whole blood, read-out: beta t1/2 (converted); method in brief: as §2
[12] = Volume of distribution at steady state in iv dosed Wistar rat after 24 hrs by LC-MS analysis; type: ADME, organism-based; details: in vivo, read-out: Vdss; method in brief: as §2
[13] = Terminal half life in iv dosed Wistar rat blood after 24 hrs by LC-MS analysis; type: ADME, organism-based; details: whole blood, read-out: beta t1/2 (converted); method in brief: as §2
[14] = Oral bioavailability in Beagle dog administered via oral gavage after 24 hrs by LC-MS analysis; type: ADME, organism-based, Canis lupus familiaris; details: in vivo; method in brief: as §2
[15] = Plasma clearance in iv dosed Beagle dog after 24 hrs by LC-MS analysis; type: ADME, organism-based, Canis lupus familiaris
Method in brief: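 Female beagle dogs were dosed iv in an H2O/PEG 400/EtOH formulation. Blood was collected into heparinized tubes, and plasma was obtained by centrifugation at 1000g and stored at −20 °C if needed. Drug was quantified by LC-MS (selected ion monitoring or high-resolution) against an internal standard. Clearance was calculated from the plasma concentration–time course.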

Compound	MEC [1]	CLhep predicted at 1 µM [2]	other results
Nc1nc(-c2nn(Cc3ccccc3F)c3ncccc23)nc(N)c1N1CCOC1=O	0.3 µM	6.67 mL/min/kg	–
O=[N+]([O-])OCC(CO[N+](=O)[O-])O[N+](=O)[O-] [NITROGLYCERIN]	–	–	IC50 (Saphenous artery [3]): 1.9 nM; IC50 (Saphenous artery [4]): 9.6 nM
Nc1nc(-c2nn(Cc3ccccc3F)c3ncccc23)nc(N)c1NC(=O)OC1CCC1	0.2 µM	23.3 mL/min/kg	efflux ratio [5]: 25; Papp A→B at 2 h, 2 µM [6]: 2.3 ×10⁻⁶ cm/s
COC(=O)N(Cc1ccc(F)cc1)c1c(N)nc(-c2nn(Cc3ccccc3F)c3ncccc23)nc1N	0.7 µM	40 mL/min/kg	–
CC1(C)CN(c2c(N)nc(-c3nn(Cc4ccccc4F)c4ncccc34)nc2N)C(=O)O1	0.2 µM	21.7 mL/min/kg	–
COC(=O)N(CCO)c1c(N)nc(-c2nn(Cc3ccccc3F)c3ncccc23)nc1N	0.3 µM	61.7 mL/min/kg	–
CC(C)OC(=O)Nc1c(N)nc(-c2nn(Cc3ccccc3F)c3ncccc23)nc1N	0.8 µM	15 mL/min/kg	–
Nc1nc(-c2nn(Cc3ccccc3F)c3ncccc23)nc(N)c1N1C[C@@H](C(F)(F)F)OC1=O	0.03 µM	26.7 mL/min/kg	–
COC(=O)Nc1c(N)nc(-n2nc(Cc3ccccc3F)c3ncc(F)cc32)nc1N	0.5 µM	1.67 mL/min/kg	bioavailability [7]: 26%; clearance [8]: 5 mL/min/kg; clearance [9]: 3.33 mL/min/kg; Vd [10]: 1 L/kg; half-life [11]: 4.1 h; Vd [12]: 0.5 L/kg; half-life [13]: 1.5 h; bioavailability [14]: 56%
COC(=O)N(Cc1ccccc1F)c1c(N)nc(-c2nn(Cc3ccccc3F)c3ncccc23)nc1N	0.1 µM	53.3 mL/min/kg	–
COC(=O)Nc1c(N)nc(-c2nc(Cc3ccccc3F)n3ncccc23)nc1N	0.7 µM	< 1.67 mL/min/kg	bioavailability [7]: 37%; clearance [8]: 15 mL/min/kg; Vd [10]: 2 L/kg; half-life [11]: 1.8 h; Vd [12]: 0.3 L/kg; half-life [13]: 0.5 h; clearance [15]: 15 mL/min/kg
COC(=O)N(C)c1c(N)nc(-c2nn(Cc3ccccc3F)c3ncccc23)nc1N [RIOCIGUAT]	0.03 µM	3.33 mL/min/kg	bioavailability [7]: 46%; clearance [8]: 21.7 mL/min/kg; Vd [10]: 0.7 L/kg; half-life [11]: 2.4 h; Vd [12]: 1.2 L/kg; half-life [13]: 1.4 h; bioavailability [14]: 79%; clearance [15]: 5 mL/min/kg
Nc1nc(-c2nn(Cc3ccccc3F)c3ncccc23)nc(N)c1NC(=O)OCC1CC1	0.2 µM	23.3 mL/min/kg	–
COC(=O)N(CC(F)F)c1c(N)nc(-c2nn(Cc3ccccc3F)c3ncccc23)nc1N	0.1 µM	6.67 mL/min/kg	–
CCN(C(=O)OC)c1c(N)nc(-c2nn(Cc3ccccc3F)c3ncccc23)nc1N	0.2 µM	11.7 mL/min/kg	–
COC(=O)N(Cc1cccc(F)c1)c1c(N)nc(-c2nn(Cc3ccccc3F)c3ncccc23)nc1N	0.2 µM	53.3 mL/min/kg	–
COC(=O)Nc1c(N)nc(-c2nn(Cc3ccccc3F)c3nnccc23)nc1N	2 µM	< 1.67 mL/min/kg	clearance [8]: 63.3 mL/min/kg
COC(=O)N(CC(F)(F)F)c1c(N)nc(-c2nn(Cc3ccccc3F)c3ncccc23)nc1N	0.1 µM	15 mL/min/kg	–
COC(=O)Nc1c(N)nc(-n2nc(Cc3ccccc3F)c3ncccc32)nc1N	1.2 µM	< 1.67 mL/min/kg	clearance [8]: 16.7 mL/min/kg
Nc1nc(-c2nn(Cc3ccccc3F)c3ncccc23)nc(N)c1N1C[C@H](C(F)(F)F)OC1=O	0.2 µM	–	–
COC(=O)Nc1c(N)nc(-c2nn(Cc3ccccc3F)c3ncccc23)nc1N	0.3 µM	1.67 mL/min/kg	efflux ratio [5]: 5; Papp A→B at 2 h, 2 µM [6]: 7.9 ×10⁻⁶ cm/s
Nc1nc(-c2nn(Cc3ccccc3F)c3ncccc23)nc(N)c1NC(=O)OCC(F)(F)F	0.2 µM	35 mL/min/kg	–
Nc1nc(-c2nn(Cc3ccccc3F)c3ncccc23)nc(N)c1NC(=O)OC1COC1	2.3 µM	1.67 mL/min/kg	efflux ratio [5]: 74; Papp A→B at 2 h, 2 µM [6]: 0.2 ×10⁻⁶ cm/s
COC(=O)Nc1c(N)nc(-c2nc(Cc3ccccc3F)c3ncccn23)nc1N	1.7 µM	–	clearance [8]: 30 mL/min/kg

Reference: ChEMBL document CHEMBL4014344, “Discovery of the Soluble Guanylate Cyclase Stimulator Vericiguat (BAY 1021189) for the Treatment of Chronic Heart Failure” (J Med Chem, 2017)
